# Published values collected from several papers.
# Protocols differ between the studies behind these lines.
# Target: Serine/threonine-protein kinase NIM1 (NIM1K, Homo sapiens, UniProt Q8IY84)
SMILES,assay,conditions,quantity,value
CN1CC(Oc2cnc(C#N)cc2-c2ccn3nc(NC(=O)C4CC4)cc3c2)C1,"enzyme activity, inhibitor",1 µM,inhibition,8%
COc1cc(Cl)c(C(=O)N[C@@H](CN[C@H]2CC[C@@H](N)CC2)Cc2ccc(C#N)cc2)cc1-c1ccc(CN[C@H](C)c2ccc(C)cc2)o1,"enzyme activity, inhibitor",1 µM,remaining activity,98%
O=C(Nc1cnn(-c2csc(C(=O)NC3COC3)c2)c1)Nc1ccccc1Cl,"enzyme activity, inhibitor",5 µM,remaining activity,101%
Cc1cnc(NC2CCOCC2)nc1-n1cnc(C(=O)NC(CN)c2cc(F)cc(Cl)c2)c1 (centres unmarked),"enzyme activity, inhibitor, radiometric",1 µM,remaining activity,40%
CC/C(=N\NC(=O)NCc1cccc(O)c1)c1ccc(O)c(C)c1O,"enzyme activity, inhibitor",0.1 µM,inhibition,-2.9%
Cc1c(C(=O)O)cc(-c2ccc(C3CCNCC3)cc2)c2ccc(-c3ccc(C(F)(F)F)cc3)cc12,"binding, competition with immobilised ligand",1 µM,remaining binding,92%
O=C(Nc1cnn(-c2csc(C(=O)NC3COC3)c2)c1)Nc1c(F)cccc1Cl,"enzyme activity, inhibitor",5 µM,remaining activity,70.7%
Cc1ccc(NC(=O)c2ccc(C)c(C(F)(F)F)c2)cc1C#Cc1nn(C2CCC(O)CC2)c2ncnc(N)c12 (centres unmarked),cell-free assay,10 µM,remaining signal,131%
Cc1cc(NC(=O)c2cccc3cc(-c4cccc5[nH]nc(N)c45)ccc23)ccc1F,"enzyme activity, inhibitor",0.1 µM,activity vs control,115%
COc1cc(-c2cn(C3CCc4ccccc4N(CC(F)(F)F)C3=O)nn2)ccc1-n1ccc(C)n1 (centres unmarked),"cell-free assay, competition with immobilised ligand",1 µM,remaining binding,80%
Nc1ncnc2occ(-c3ccc(NC(=O)Nc4cc(C(F)(F)F)ccc4F)cc3)c12,"cell-free assay, inhibitor",20 µM,remaining signal,67%
